In brackets after ≈: the same amount, converted by molar mass. Activity calls are given as the source filed them. The rule behind the calls is not given here.
How the values were obtained:
[1] = system: Micrococcus luteus; experiment: Antibiofilm activity against Micrococcus luteus MTCC 2470 incubated for 24 hrs under static condition by crystal violet staining-based assay; type: functional
Method in brief: (§1)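 Strains grown overnight in tryptone soy broth with 0.5% glucose. Compound (250 to 0) mixed with inoculum at 5 × 10^5 CFU/mL in polystyrene microtiter plates. Non-adherent cells washed off with PBS; wells stained with 0.1% crystal violet, dye solubilised in 95% ethanol, absorbance read at 540 nm. IC50 for 50% biofilm inhibition taken from dose-response curves. Triplicates, mean ± S.D.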

[2] = system: Micrococcus luteus; experiment: Induction of intracellular ROS accumulation in Micrococcus luteus MTCC 2470 sessile biofilm cells at 0.5 to 4 ug/ml after 24 hrs by DCFH-DA staining-based assay; type: functional, cell-based
Method in brief: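 Intracellular ROS was measured in M. luteus MTCC 2470 biofilms grown in 24-well plates. Mature biofilms were treated and incubated 24 h at 30 °C together with […] DCFH-DA. Well contents were centrifuged at 5000 × g for 10 min. Fluorescence (ex 485/em 535 nm) was read separately for supernatant and for sessile cells resuspended in PBS. Triplicate, mean ± S.D.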

[3] = system: Raoultella planticola; experiment: Antibiofilm activity against Klebsiella planticola MTCC 530 incubated for 24 hrs under static condition by crystal violet staining-based assay; type: functional; method in brief: as §1
[4] = system: Escherichia coli; experiment: Antibiofilm activity against Escherichia coli MTCC 739 incubated for 24 hrs under static condition by crystal violet staining-based assay; type: functional; method in brief: as §1
[5] = system: Bacillus subtilis; experiment: Antibiofilm activity against Bacillus subtilis MTCC 121 incubated for 24 hrs under static condition by crystal violet staining-based assay; type: functional; method in brief: as §1
[6] = system: Staphylococcus aureus; experiment: Antibiofilm activity against Staphylococcus aureus MLS16 MTCC 2940 incubated for 24 hrs under static condition by crystal violet staining-based assay; type: functional; method in brief: as §1
[7] = system: Raoultella planticola; experiment: Antibacterial activity against Klebsiella planticola MTCC 530 after 24 hrs by well diffusion method; type: functional; conditions: MTCC 530, 24 h
Method in brief: (§2)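 Bacteria spread (0.1 mL suspension) on Mueller-Hinton agar; 6.0 mm wells loaded with compound over a 250 to 0.48 per-well dose range, methanol as negative control. Incubated 24 h at 37 °C. MIC taken as the lowest concentration still giving an inhibition zone. Duplicates, mean reported.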

[8] = system: Pseudomonas aeruginosa; experiment: Antibiofilm activity against Pseudomonas aeruginosa MTCC 2453 incubated for 24 hrs under static condition by crystal violet staining-based assay; type: functional; method in brief: as §1
[9] = system: Escherichia coli; experiment: Antibacterial activity against Escherichia coli MTCC 739 after 24 hrs by well diffusion method; type: functional; conditions: MTCC 739, 24 h; method in brief: as §2
[10] = system: Staphylococcus aureus; experiment: Antibacterial activity against Staphylococcus aureus MLS16 MTCC 2940 after 24 hrs by well diffusion method; type: functional; conditions: MLS16 MTCC 2940, 24 h; method in brief: as §2
[11] = system: Staphylococcus aureus; experiment: Antibiofilm activity against Staphylococcus aureus MTCC 96 incubated for 24 hrs under static condition by crystal violet staining-based assay; type: functional; method in brief: as §1
[12] = system: Pseudomonas aeruginosa; experiment: Antibacterial activity against Pseudomonas aeruginosa MTCC 2453 after 24 hrs by well diffusion method; type: functional; conditions: MTCC 2453, 24 h; method in brief: as §2
[13] = system: Bacillus subtilis; experiment: Antibacterial activity against Bacillus subtilis MTCC 121 after 24 hrs by well diffusion method; type: functional; conditions: MTCC 121, 24 h; method in brief: as §2
[14] = system: Staphylococcus aureus; experiment: Antibacterial activity against Staphylococcus aureus MTCC 96 after 24 hrs by well diffusion method; type: functional; conditions: MTCC 96, 24 h; method in brief: as §2
[15] = system: Micrococcus luteus; experiment: Antibacterial activity against Micrococcus luteus MTCC 2470 after 24 hrs by well diffusion method; type: functional; conditions: MTCC 2470, 24 h; method in brief: as §2
[16] = system: Staphylococcus aureus; experiment: Bactericidal activity against Staphylococcus aureus MLS16 MTCC 2940 after 24 hrs; type: functional; conditions: MLS16 MTCC 2940, 24 h
Method in brief: (§3)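 Broth macrodilution in Mueller Hinton broth, compound serially diluted from 150 down to 0. Overnight bacterial culture added to a final 1.5 × 10^8 CFU/mL (0.5 McFarland), 24 h at 37 °C. Suspension then subcultured onto Mueller Hinton agar for 24 h at 37 °C. MBC is the lowest concentration killing the strain. Duplicates.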

[17] = system: Micrococcus luteus; experiment: Bactericidal activity against Micrococcus luteus MTCC 2470 after 24 hrs; type: functional; conditions: MTCC 2470, 24 h; method in brief: as §3
[18] = system: Escherichia coli; experiment: Bactericidal activity against Escherichia coli MTCC 739 after 24 hrs; type: functional; conditions: MTCC 739, 24 h; method in brief: as §3
[19] = system: Raoultella planticola; experiment: Bactericidal activity against Klebsiella planticola MTCC 530 after 24 hrs; type: functional; conditions: MTCC 530, 24 h; method in brief: as §3
[20] = system: Pseudomonas aeruginosa; experiment: Bactericidal activity against Pseudomonas aeruginosa MTCC 2453 after 24 hrs; type: functional; conditions: MTCC 2453, 24 h; method in brief: as §3
[21] = system: Bacillus subtilis; experiment: Bactericidal activity against Bacillus subtilis MTCC 121 after 24 hrs; type: functional; conditions: MTCC 121, 24 h; method in brief: as §3
[22] = system: Staphylococcus aureus; experiment: Bactericidal activity against Staphylococcus aureus MTCC 96 after 24 hrs; type: functional; conditions: MTCC 96, 24 h; method in brief: as §3

With `O=C(O)c1cn(C2CC2)c2cc(N3CCNCC3)c(F)cc2c1=O` [CIPROFLOXACIN] the IC50 [1] was 0.5 µg/mL (≈ 1.51 µM), the Activity [2] was “Active” and the IC50 [3] was 0.6 µg/mL (≈ 1.81 µM). For the same molecule, the INH [4] was 0.8 µg/mL, the IC50 [5] was 0.7 µg/mL (≈ 2.11 µM) and the IC50 [6] was 0.4 µg/mL (≈ 1.21 µM). It also gave an MIC [7] of 0.9 µg/mL (≈ 2.72 µM), an INH [8] of 0.7 µg/mL and an MIC [9] of 0.9 µg/mL (≈ 2.72 µM). The MIC [10] was 0.9 µg/mL (≈ 2.72 µM), the IC50 [11] was 0.6 µg/mL (≈ 1.81 µM) and the MIC [12] was 0.9 µg/mL (≈ 2.72 µM). It also gave an MIC [13] of 0.9 µg/mL (≈ 2.72 µM), an MIC [14] of 0.9 µg/mL (≈ 2.72 µM) and an MIC [15] of 0.9 µg/mL (≈ 2.72 µM). The MBC [16] was 0.9 µg/mL (≈ 2.72 µM), the MBC [17] was 1.9 µg/mL (≈ 5.73 µM) and the MBC [18] was 0.9 µg/mL (≈ 2.72 µM). For the same molecule, the MBC [19] was 0.9 µg/mL (≈ 2.72 µM), the MBC [20] was 1.9 µg/mL (≈ 5.73 µM) and the MBC [21] was 1.9 µg/mL (≈ 5.73 µM). For the same molecule, the MBC [22] was 0.9 µg/mL (≈ 2.72 µM).
